Measured values reported in ChEMBL document CHEMBL3867435, “Chemical Constituents of Mangifera indica and Their Antiausterity Activity against the PANC-1 Human Pancreatic Cancer Cell Line” (J Nat Prod, 2016).
Calls of active or inactive are those of the source. The calls are words filed in the database; no cut-off is given here.

Legend:
[1] = (§1) Antiausteritic activity against human PANC1 cells in nutrient-deprived medium measured after 24 hrs by WST8 assay; assay type: functional, PANC-1
Method in brief: (§2)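 PANC-1 (Riken BRC) kept in DMEM + 10% FBS, 37 °C, 5% CO2. Seeded 1.5 × 10^4/well, 24 h in fresh DMEM, washed twice with PBS. Serial dilutions then given in DMEM or in NDM (salts, MEM vitamins, 25 mM HEPES, pH 7.4, no glucose/amino acids/serum) for 24 h. Viability read with 10% WST-8 in DMEM, 3 h, A450, vs control and blank; mean of three wells.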

[2] = Cytotoxicity against human PANC1 cells in Dulbecco's modified Eagle medium measured after 24 hrs by WST8 assay; assay type: toxicity, cell-based; settings: panc-1, 24 h; method in brief: as §2
[3] = test system: PANC-1; assay: Induction of morphological changes in human PANC1 cells in nutrient-deprived medium assessed as plasma membrane blebbing at 5 uM measured after 9 hrs by phase contrast microscopic method; assay type: functional, cell-based
Method in brief: (§3)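 Cells (3.0 × 10^6) plated in 35 mm dishes and attached overnight in complete medium. Washed twice with PBS, then treated at 5 μM in NDM. Held in a stage-top incubator at 37 °C, 5% CO2, with phase-contrast images taken every 5 min for 48 h.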

[4] = test system: PANC-1; assay: Induction of morphological changes in human PANC1 cells in nutrient-deprived medium at 5 uM measured after 6 hrs by phase contrast microscopic method; assay type: functional, cell-based; method in brief: as §3
[5] = test system: PANC-1; assay: Induction of cell death in human PANC1 cells in nutrient-deprived medium at 5 uM after 48 hrs by phase contrast microscopic method; assay type: functional, cell-based; method in brief: as §3
[6] = test system: PANC-1; assay: as §1; assay type: functional; method in brief: as §2
[7] = test system: PANC-1; assay: Induction of cell death in human PANC1 cells in nutrient-deprived medium at 10 uM measured after 24 hrs by acridine orange/ethidium bromide-staining based fluorescence microscopy; assay type: functional
Method in brief: (§4)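 After 24 h attachment (1.5 × 10^4/well, DMEM or RPMI-1640), cells were PBS-washed twice and exposed 24 h to compound in NDM (NDM alone as control). EB/AO reagent added for 5 min. Imaged at 20× in fluorescent and phase-contrast modes: green (AO) marks live cells, red (EB) marks dead cells.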

[8] = test system: PANC-1; assay: Induction of morphological changes in human PANC1 cells in nutrient-deprived medium at 10 uM measured after 24 hrs by acridine orange/ethidium bromide-staining based fluorescence microscopy; assay type: functional, cell-based; method in brief: as §4
[9] = Induction of cell death in human PANC1 cells in nutrient-deprived medium at 5 uM up to 24 hrs by phase contrast microscopic method; assay type: functional, PANC-1
Method in brief: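 PANC-1 cells from the Riken bank, grown in DMEM with 10% FBS, were plated at 3.0 × 10^6 per 35 mm dish and left to attach overnight in complete medium. After two PBS washes they were treated in nutrient-deprived medium (inorganic salts, 25 mM HEPES pH 7.4, MEM vitamins; no glucose, amino acids or serum). Cells were kept in a stage-top incubator at 37 °C and 5% CO2, with phase-contrast images every 5 min.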

[10] = test system: PANC-1; assay: Inhibition of mobility in human PANC1 cells in nutrient-deprived medium at 5 uM measured after 6 hrs by phase contrast microscopic method; assay type: functional, cell-based; method in brief: as §3

SMILES | PC50 [1] [µM] | Activity [2] | other results
O=c1[nH]cc(F)c(=O)[nH]1 [FLUOROURACIL] | >200 | – | –
COc1cc(C[C@H]2C(=O)OC[C@@H]2Cc2ccc(OC)c(OC)c2)ccc1O [ARCTIGENIN] | 0.8 | – | –
O=c1c2cc(O)c(O)cc2oc2cc(O)c([C@@H]3O[C@H](CO)[C@@H](O)[C@H](O)[C@H]3O)c(O)c12 [MANGIFERIN] | >100 | Non-Toxic | –
C/C(=C\CC[C@@H](C)[C@H]1CC[C@@]2(C)[C@@H]3CC[C@H]4C(C)(C)C(=O)CC[C@@]45C[C@@]35CC[C@]12C)C(=O)O [MANGIFERONIC ACID] | >100 | Non-Toxic | –
C[C@H](CC/C=C(\CO)C(=O)O)[C@H]1CC[C@@]2(C)[C@@H]3CC[C@H]4C(C)(C)[C@@H](O)CC[C@@]45C[C@@]35CC[C@]12C | 52.1 | Non-Toxic | –
C/C(=C\C(O)C[C@@H](C)[C@H]1CC[C@@]2(C)[C@@H]3CC[C@H]4C(C)(C)[C@@H](O)CC[C@@]45C[C@@]35CC[C@]12C)C(=O)O (stereo not given in full) | >100 | Non-Toxic | –
COc1cc(O)c(C(=O)c2ccc(O)cc2)c(O)c1[C@@H]1O[C@H](CO)[C@@H](O)[C@H](O)[C@H]1OC(=O)c1ccc(O)cc1 | >100 | Non-Toxic | –
COc1cc(O)c(C(=O)c2ccc(O)cc2)c(O[C@@H]2O[C@H](CO)[C@@H](O)[C@H](O)[C@H]2O)c1 [MAHKOSIDE A] | >100 | Non-Toxic | –
C=C(CC[C@@H](C)[C@H]1CC[C@@]2(C)[C@@H]3CC[C@H]4C(C)(C)[C@@H](O)CC[C@@]45C[C@@]35CC[C@]12C)[C@@H](C)C(=O)O | >100 | Non-Toxic | –
COc1cc(O)c(C(=O)c2ccc(O)cc2)c(O)c1 | >100 | Non-Toxic | –
C/C(=C\C(O)C[C@@H](C)[C@H]1CC[C@@]2(C)[C@@H]3CC[C@H]4C(C)(C)C(=O)CC[C@@]45C[C@@]35CC[C@]12C)C(=O)O (stereo not given in full) | 32.3 | Non-Toxic | –
C=C(CC[C@@H](C)[C@H]1CC[C@@]2(C)[C@@H]3CC[C@H]4C(C)(C)[C@@H](O)CC[C@@]45C[C@@]35CC[C@]12C)[C@@H](C)C(=O)OC | >100 | Non-Toxic | –
C=C(CC[C@@H](C)[C@H]1CC[C@@]2(C)[C@@H]3CC[C@H]4C(C)(C)[C@@H](O)CC[C@@]45C[C@@]35CC[C@]12C)C(C)CO (stereo not given in full) | >100 | Non-Toxic | –
C/C(=C\CC[C@@H](C)[C@H]1CC[C@@]2(C)[C@@H]3CC[C@H]4C(C)(C)[C@@H](O)CC[C@@]45C[C@@]35CC[C@]12C)C(=O)O [MANGIFEROLIC ACID] | >100 | Non-Toxic | –
C=C(CC[C@@H](C)[C@H]1CC[C@@]2(C)[C@@H]3CC[C@H]4C(C)(C)C(=O)CC[C@@]45C[C@@]35CC[C@]12C)[C@@H](C)C(=O)OC | 22.8 | Non-Toxic | –
Nc1ccn([C@@H]2O[C@H](CO)[C@@H](O)C2(F)F)c(=O)n1 [GEMCITABINE] | > 100 | – | –
C=C(CC[C@@H](C)[C@H]1CC[C@@]2(C)[C@@H]3CC[C@H]4C(C)(C)[C@H](O)CC[C@@]45C[C@@]35CC[C@]12C)[C@@H](C)C(=O)O | 4.8 | Non-Toxic | Activity [3]: Active; Activity [4]: Active; Activity [5]: Active; Activity [6]: Dose-dependent effect; Activity [7]: Active; Activity [8]: Active; Activity [9]: >50%; inhibition [10]: Active
C=C(CC[C@@H](C)[C@H]1CC[C@@]2(C)[C@@H]3CC[C@H]4C(C)(C)[C@@H](OC(C)=O)CC[C@@]45C[C@@]35CC[C@]12C)C(C)C(=O)O (stereo not given in full) | 11 | Non-Toxic | Activity [6]: Dose-dependent effect
C=C(CC[C@@H](C)[C@H]1CC[C@@]2(C)[C@@H]3CC[C@H]4C(C)(C)C(=O)CC[C@@]45C[C@@]35CC[C@]12C)[C@@H](C)C(=O)O | 44.2 | Non-Toxic | –
CCCC/C=C\CCCCCCCCCCCC(=O)O[C@H]1CC[C@]23C[C@]24CC[C@]2(C)[C@@H]([C@H](C)CC/C=C(\C)C(=O)O)CC[C@@]2(C)[C@@H]4CC[C@H]3C1(C)C | 69.6 | Non-Toxic | –
COc1cc(O)c(C(=O)c2ccc(O)cc2)c(O)c1[C@@H]1O[C@H](CO)[C@@H](O)[C@H](O)[C@H]1O | >100 | Non-Toxic | –
C[C@H](CC/C=C(\CO)C(=O)O)[C@H]1CC[C@@]2(C)[C@@H]3CC[C@H]4C(C)(C)C(=O)CC[C@@]45C[C@@]35CC[C@]12C | >100 | Non-Toxic | –
